Calls of active or inactive are those of the source. The calls are words filed in the database; no cut-off is given here.
What was measured:
[1] = tested on: L6; assay: Stimulation of [3H]2-deoxyglucose uptake in rat L6 cells at 10 uM incubated for 16 hrs by scintillation counting method; assay type: functional, cell-based
Method in brief: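 L6 myotubes incubated with the compound […]; insulin at 100 nM for 20 min served as the positive control. Uptake of ³H-2-deoxyglucose measured and expressed as fold stimulation relative to the control condition.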

[2] = tested on: Mus musculus; assay: Antihyperglycemic activity in db/db mouse assessed as reduction in cholesterol level at 10 mg/kg, po qd for 15 days; assay type: functional; design: scale not given: the % may be the effect or the level left
Method in brief: (§1)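 db/db mice given 3, 10 or 30 mg/kg orally once a day for 15 consecutive days, alongside vehicle controls. Serum triglyceride, total cholesterol, HDL-C and insulin measured, along with fasting blood glucose. Expressed as mean % change in 5 animals per group versus control.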

[3] = tested on: Mus musculus; assay: Antihyperglycemic activity in db/db mouse assessed as reduction in blood glucose level at 10 mg/kg, po qd and measured on day 4 by oral glucose tolerance test; assay type: functional, organism-based
Method in brief: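 Type 2 diabetic db/db mice dosed orally once a day for 15 days at 3, 10 or 30 mg/kg, with pioglitazone at 10 mg/kg as standard. Blood glucose measured daily and profile compared with vehicle-treated animals. Mean % change in 5 animals per group.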

[4] = tested on: Mus musculus; assay: Antihyperglycemic activity in db/db mouse assessed as improvement on glucose tolerance by measuring blood glucose AUC level at 10 mg/kg, po qd for 10 days by oral glucose tolerance test; assay type: functional
Method in brief: (§2)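 db/db mice dosed orally once daily for 15 consecutive days at 3, 10 or 30 mg/kg, with vehicle controls and pioglitazone at 10 mg/kg. Oral glucose tolerance tests on day 10 and day 15. Overall improvement in glucose tolerance calculated against vehicle control. Mean % change in 5 animals per group.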

[5] = tested on: Mus musculus; assay: Antihyperglycemic activity in db/db mouse assessed as reduction in fasting blood glucose level at 10 mg/kg, po qd for 15 days; assay type: functional; design: scale not given: the % may be the effect or the level left; method in brief: as §1
[6] = tested on: Mus musculus; assay: Antihyperglycemic activity in db/db mouse assessed as increase in HDL-C level at 10 mg/kg, po qd for 15 days; assay type: functional; method in brief: as §1
[7] = tested on: Mus musculus; assay: Antihyperglycemic activity in db/db mouse assessed as improvement on glucose tolerance by measuring blood glucose AUC level at 10 mg/kg, po qd for 15 days by oral glucose tolerance test; assay type: functional; method in brief: as §2
[8] = tested on: Mus musculus; assay: Antihyperglycemic activity in db/db mouse assessed as reduction in triglyceride level at 10 mg/kg, po qd for 15 days; assay type: functional; design: scale not given: the % may be the effect or the level left; method in brief: as §1
[9] = tested on: Mus musculus; assay: Antihyperglycemic activity in db/db mouse assessed as reduction in insulin level at 10 mg/kg, po qd for 15 days; assay type: functional; design: scale not given: the % may be the effect or the level left; method in brief: as §1

Q: How did the Activity [1] turn out when `COC(=O)c1c(SC)cc(-c2ccccc2)c2c1-c1cn(-c3ccccc3)nc1CC2` was run?
A: Its Activity is “inactive”.

Q: With `COC(=O)c1c(S(C)(=O)=O)cc(-c2ccc(C)cc2)c2c1-c1cn(-c3ccccc3)nc1CC2` as the compound, how does the Activity [1] read?
A: The Activity was “inactive”.

Q: Which Activity [1] does the source give for `COC(=O)c1c(SC)cc(-c2ccc3ccc4cccc5ccc2c3c45)c2c1-c1cn(-c3ccccc3)nc1CC2` here?
A: The Activity was “inactive”.

Q: With `COC(=O)c1c(SC)cc(-c2ccc(Cl)cc2)c2c1-c1cn(-c3ccccc3)nc1CC2` as the compound, how does the Activity [1] read?
A: Its Activity is “inactive”.

Q: How did the Activity [1] turn out when `COC(=O)c1c(SC)cc(-c2ccc(Br)cc2)c2c1-c1cn(-c3ccccc3)nc1CC2` was run?
A: The Activity was “inactive”.

Q: How did the Activity [2] turn out when `CCc1ccc(CCOc2ccc(CC3SC(=O)NC3=O)cc2)nc1` (stereo not drawn) [PIOGLITAZONE] was run?
A: Its Activity is 15.1%.

Q: What about the Activity [3] of the same compound?
A: Its Activity is “Active”.

Q: And the Activity [4]?
A: Its Activity is 34.8%.

Q: What about the Activity [5] of the same compound?
A: Its Activity is 59.1%.

Q: And the Activity [6]?
A: Its Activity is 23.9%.

Q: And the Activity [7]?
A: The Activity was 45.4%.

Q: And the Activity [8]?
A: The Activity was 9.58%.

Q: And the Activity [9]?
A: Its Activity is 58.1%.
